# Measured values as given in ChEMBL document CHEMBL4219101, “Discovery of 18β-glycyrrhetinic acid conjugated aminobenzothiazole derivatives as Hsp90-Cdc37 interaction disruptors that inhibit cell migration and reverse drug resistance” (Bioorg Med Chem, 2018).
# Active and inactive are the calls of the source. No cut-off for these calls is given here.
# Tests used:
# [1] = Inhibition of His-tagged full-length Hsp90 (unknown origin)/GST-tagged Cdc37M (unknown origin) interaction after 1 hr by HTRF assay; design: species or system Homo sapiens
# Method in brief: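 TR-FRET in PBS containing 400 mM KF, pH 7.3. His-tagged full-length Hsp90 and GST-Cdc37M, each 250 nM final, incubated with compound for 1 h at 37 °C. Anti-GST-Cryptate and anti-6His-XL665 then added for a further 0.5 h at 37 °C. Excitation 320 nm, emission 665/620 nm, reported as ratio ×10,000. Negative and blank controls run in each assay.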
# MCF7 = test: Antiproliferative activity against human MCF7 cells after 48 hrs by MTT assay; assay type: functional, cell-based; conditions: MCF7, 48 h
# Method in brief: (§1)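 Cells in log phase seeded at about 1.0 × 10^5 cells/mL in 96-well plates, left 12 h at 37 °C, 5% CO2. Compounds dissolved in DMSO, added at 2.5, 5, 10, 20 and 50 µM, 48 h exposure. Absorbance read at 570/630 nm dual wavelength. Survival expressed relative to negative control. IC50 by Bliss method (n = 5), tests done in triplicate.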
# [2] = Antiproliferative activity against human NCI-460 cells after 48 hrs by MTT assay; assay type: functional, cell-based; conditions: NCI-460, 48 h; method in brief: as §1
# Homo sapiens = species: Homo sapiens; test: Inhibition of HSP90/Cdc37 interaction assessed as reversal of drug resistance by measuring ratio of IC50 for human doxorubicin-resistant NCI-H460 cells to IC50 for human NCI-H460 cells
# Method in brief: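 Resistance factor is the ratio of IC50 in NCI-H460/DOX cells to IC50 in parental NCI-H460 cells. […] Values are mean ± SD of five separate experiments. Doxorubicin serves as the positive control.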
# A549 [3] = test: Inhibition of HSP90/Cdc37 interaction in human A549 cells assessed as suppression cellular migration at 5 to 10 uM after 24 hrs by wound healing assay; assay type: cell-based
# Method in brief: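 Scratch wounds made in A549 monolayers, cells then exposed to 5 µM and 10 µM. Wound closure imaged by microscopy at 0 h and 24 h, magnification 200×.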
# A549 [4] = test: Cell cycle arrest in human A549 cells assessed as accumulation at S phase at 5 uM after 48 hrs by propidium iodide staining-based flow cytometry (reference value: 19.62%); assay type: functional
# A549 [5] = test: Cell cycle arrest in human A549 cells assessed as accumulation at S phase at 10 uM after 48 hrs by propidium iodide staining-based flow cytometry (reference value: 19.62%); assay type: functional
# A549 [6] = test: Induction of apoptosis in human A549 cells assessed as increase in number of nuclei containing condensed chromatin at 5 to 10 uM after 24 hrs by Hoechest 33258-staining based fluorescence microscopy; assay type: functional, cell-based
# Method in brief: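 5.0 × 10^5 A549 cells per well exposed to 5 and 10 µM for 24 h, untreated cells as control. Fixed in 4% paraformaldehyde for 30 min, washed with ice-cold PBS and stained with Hoechst 33258 for 20 min in the dark. Condensed nuclei imaged by fluorescence microscopy at 350 nm excitation and 460 nm emission, 200× magnification.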
# A549 [7] = test: Induction of apoptosis in human A549 cells assessed as increase in intracellular ROS levels after 24 hrs by FITC-DCF-DA-fluorescence based flow cytometry; assay type: functional, cell-based
# Method in brief: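 A549 cells exposed to 5 and 10 µM for 24 h, untreated cells as control. Collected, washed with ice-cold PBS and loaded with DCFH-DA in cell-free medium for 20 min at 37 °C in the dark, then washed. Fluorescence measured by flow cytometry at 485 nm excitation and 538 nm emission. Mean ± S.D. of three independent experiments.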
# [8] = target: T1, Heat shock protein HSP90 (Homo sapiens) (UniProt P07900+P08238); test: Inhibition of HSP90 in human A549 cells assessed as induction of HSP70 expression after 24 hrs by Western blot analysis; assay type: cell-based
# Method in brief: (§2)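 A549 cells exposed for 24 h, with geldanamycin as comparator. Whole-cell lysates separated by SDS-PAGE and immunoblotted for the named proteins. β-actin used as reference.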
# [9] = target: T1, Heat shock protein HSP90 (Homo sapiens); test: Inhibition of HSP90 in human A549 cells assessed as induction of HSP27 expression after 24 hrs by Western blot analysis; assay type: cell-based; method in brief: as §2
# A549 [10] = test: Induction of apoptosis in human A549 cells assessed as viable cells at 5 uM after 24 hrs by Annexin-V FITC/propidium iodide staining based flow cytometry (reference value: 97.6%); conditions: A549, 24 h
# A549 [11] = test: Induction of apoptosis in human A549 cells assessed as viable cells at 10 uM after 24 hrs by Annexin-V FITC/propidium iodide staining based flow cytometry (reference value: 97.6%); conditions: A549, 24 h
# A549 [12] = test: Induction of apoptosis in human A549 cells assessed as necrotic cells at 10 uM after 24 hrs by Annexin-V FITC/propidium iodide staining based flow cytometry (reference value: 2.32%)
smiles,measurement,setting,value
CCOC(=O)[C@@]1(C)CC[C@]2(C)CC[C@]3(C)C(=CC(=O)[C@@H]4[C@@]5(C)CC[C@H](OC(=O)CCC(=O)Nc6nc7ccc(F)cc7s6)C(C)(C)[C@@H]5CC[C@]43C)[C@@H]2C1,IC50,[1],0.14 µM
same,IC50,MCF7,6.37 µM
same,IC50,[2],7.41 µM
same,Ratio IC50,Homo sapiens,1.36
same,inhibition,A549 [3],Active
same,Activity,A549 [4],34.09%
same,Activity,A549 [5],40.35%
same,Activity,A549 [6],Dose-dependent effect
same,Activity,A549 [7],Dose-dependent effect
same,inhibition,[8],Dose-dependent effect
same,inhibition,[9],Dose-dependent effect
same,viability at 5 µM,A549 [10],85.5%
same,viability at 10 µM,A549 [11],78.8%
same,Activity,A549 [12],1.15%
